Experimental data: ChEMBL document CHEMBL2396651, “Improving the biological activity of the antimicrobial peptide anoplin by membrane anchoring through a lipophilic amino acid derivative” (Bioorg Med Chem Lett, 2013)
In brackets after ≈: the same amount, converted by molar mass. Numbered stars: 1 amine (or outer) side, 2 acyl side, 3 side chain; on linkers, the order of the positions; unused ones are H or OH. Square brackets hold non-standard residues; d marks the D form. Peptide text beside a SMILES is read from it. * marks the point of attachment. X1 = CCCCCCCCC[C@H](N[*:1])C(=O)[*:2]; Decanoyl = CCCCCCCCCC(=O)*

Columns and labels:
[1] = Therapeutic index, ratio of EC50 for hemolysis of sheep erythrocytes to MIC for Escherichia coli ATCC 8739; details: read-out: TI
Procedure, shortened: (§1)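 Computed as the hemolytic EC50 divided by the MIC against the named strain, both in the same mass-per-volume units. Both inputs come from this paper's hemoglobin-leakage and growth-inhibition assays.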

Staphylococcus aureus = assay: Antibacterial activity against Staphylococcus aureus ATCC […] assessed as growth inhibition after 24 hrs by broth microdilution method; format: functional
Escherichia coli = assay: Antibacterial activity against Escherichia coli ATCC 8739 assessed as growth inhibition after 24 hrs by broth microdilution method; format: functional; details: ATCC 8739, 24 h
[2] = Therapeutic index, ratio of EC50 for hemolysis of sheep erythrocytes to MIC for Staphylococcus aureus ATCC […]; details: read-out: TI; procedure, shortened: as §1
[3] = Hemolytic activity in sheep erythrocytes after 1 hr; format: ADME, cell-based; details: Ovis aries, Erythrocyte
Procedure, shortened: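 Red blood cells were exposed to the peptides, and hemoglobin leakage was the read-out.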

[4] = Induction of membrane lysis in DOPC large unilamellar vesicles model assessed as release of carboxyfluorescein at 50 ug/mL by fluorescence spectroscopic analysis relative to control; format: physicochemical
[5] = Induction of membrane lysis in DOPC/DOPG large unilamellar vesicles model assessed as release of carboxyfluorescein at 50 ug/mL by fluorescence spectroscopic analysis relative to control; format: physicochemical

MIC (Staphylococcus aureus) [mg/L]	MIC (Escherichia coli) [mg/L]	Activity [4] [%]	Activity [5] [%]	Compound	selectivity ratio [1]	selectivity ratio [2]	EC50 [3] [mg/L]
2.5 (≈ 2.04 µM)	5.2 (≈ 4.25 µM)	47	48	CCCCCCCCC[C@H](NC(=O)CN)C(=O)N[C@@H](CC(C)C)C(=O)N[C@@H](CCCCN)C(=O)N[C@@H](CCCNC(=N)N)C(=O)N[C@H](C(=O)N[C@@H](CCCCN)C(=O)N[C@H](C(=O)N[C@@H](CC(C)C)C(=O)N[C@@H](CC(C)C)C(N)=O)[C@@H](C)O)[C@@H](C)CC (H-G[X1]LKRIKTLL-NH2)	10.5	43.2	108 (≈ 88.3 µM)
2.5 (≈ 2.04 µM)	10.3 (≈ 8.42 µM)	45	48	CCCCCCCCC[C@H](NC(=O)[C@H](CCCNC(=N)N)NC(=O)[C@H](CCCCN)NC(=O)[C@H](CC(C)C)NC(=O)[C@H](CC(C)C)NC(=O)CN)C(=O)N[C@@H](CCCCN)C(=O)N[C@H](C(=O)N[C@@H](CC(C)C)C(=O)N[C@@H](CC(C)C)C(N)=O)[C@@H](C)O (H-GLLKR[X1]KTLL-NH2)	1.9	15.6	39 (≈ 31.9 µM)
2.5 (≈ 2.04 µM)	10.3 (≈ 8.42 µM)	48	48	CCCCCCCCC[C@H](NC(=O)[C@H](CC(C)C)NC(=O)[C@@H](NC(=O)[C@H](CCCCN)NC(=O)[C@@H](NC(=O)[C@H](CCCNC(=N)N)NC(=O)[C@H](CCCCN)NC(=O)[C@H](CC(C)C)NC(=O)[C@H](CC(C)C)NC(=O)CN)[C@@H](C)CC)[C@@H](C)O)C(N)=O (H-GLLKRIKTL[X1]-NH2)	3.7	30.8	77 (≈ 62.9 µM)
20.6	41	41	35	H-GLLKRIKTLL-NH2 [ANOPLIN]	> 12.2	> 24.3	> 500

Compound	MIC (Staphylococcus aureus) [mg/L]	MIC (Escherichia coli) [mg/L]	Activity [4] [%]	Activity [5] [%]	selectivity ratio [1]	selectivity ratio [2]	EC50 [3] [mg/L]
CCCCCCCCCC(=O)NCC(=O)N[C@@H](CC(C)C)C(=O)N[C@@H](CC(C)C)C(=O)N[C@@H](CCCCN)C(=O)N[C@@H](CCCNC(=N)N)C(=O)N[C@H](C(=O)N[C@@H](CCCCN)C(=O)N[C@H](C(=O)N[C@@H](CC(C)C)C(=O)N[C@@H](CC(C)C)C(N)=O)[C@@H](C)O)[C@@H](C)CC (Decanoyl-GLLKRIKTLL-NH2)	2.5 (≈ 1.91 µM)	2.5 (≈ 1.91 µM)	62	100	2	2	5 (≈ 3.82 µM)
